Assay results from ChEMBL document CHEMBL1649368, “Novel isatinyl thiosemicarbazones derivatives as potential molecule to combat HIV-TB co-infection” (Eur J Med Chem, 2011).
Values after ≈ are worked out from the molar mass of the structure shown.

Legend:
[1] = tested on: Human immunodeficiency virus 1; test: Antiviral activity against HIV1 3B infected in human MT4 cells assessed as protection against virus-induced cytopathogenicity after 5 days by microtiter plate analysis; assay type: functional, organism-based; conditions: Human immunodeficiency virus 1, 3B, MT4, 120 h
How it was run: (§1)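 MT-4 cells were grown in RPMI-1640 DM with 10% heat-inactivated calf serum and gentamicin. HIV-1 IIIB (100 CCID50) or mock infection was run in parallel with compounds in triplicate, at 37 °C and 5% CO2 for 5 days. Viability was read by MTT spectrophotometry. EC50 was the 50% reduction in virus cytopathic effect; CC50 was the 50% loss of mock-infected cell viability.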

[2] = Cytotoxicity against human MT4 cells after 5 days by spectrophotometry; assay type: cell-based; how it was run: as §1
[3] = tested on: Mycobacterium tuberculosis; test: Antimycobacterial activity against Mycobacterium tuberculosis H37Ra by agar dilution method; assay type: functional
How it was run: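 Log-phase MTB was tested by agar dilution on Middlebrook 7H11 with OADC, following NCCLS guidance. MIC was the lowest concentration giving complete growth inhibition, determined in triplicate.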

| Compound | EC50 [1] [µM] | CC50 at 120 h [2] [µM] | MIC [3] [µM] |
| --- | --- | --- | --- |
| Cc1ccc2c(c1)/C(=N/NC(=S)NO)C(=O)N2CN(C)C | 113 | 651 | 81.3 (≈ 25 µg/mL) |
| O=C(O)c1cn(C2CC2)c2cc(N3CCN(CN4C(=O)/C(=N\NC(=S)NO)c5cc(Cl)ccc54)CC3)c(F)cc2c1=O | 33.4 | 229 | 2.54 (≈ 1.56 µg/mL) |
| CCN(CC)CN1C(=O)/C(=N\NC(=S)NO)c2cc(C)ccc21 | 57.6 | 534 | 11.8 (≈ 3.97 µg/mL) |
| CCn1cc(C(=O)O)c(=O)c2cc(F)c(N3CCN(CN4C(=O)/C(=N\NC(=S)NOC)c5cc(C)ccc54)CC3)cc21 | 11.4 | 238 | 1.31 (≈ 0.78 µg/mL) |
| Cc1ccnc2c1NC(=O)c1cccnc1N2C1CC1 [NEVIRAPINE] | 0.13 | 156 | – |
| CCn1cc(C(=O)O)c(=O)c2cc(F)c(N3CCN(CN4C(=O)/C(=N\NC(=S)NO)c5cc(C)ccc54)CC3)cc21 | 16.9 | 327 | 1.34 (≈ 0.779 µg/mL) |
| COc1c(N2CCN(CN3C(=O)/C(=N\NC(=S)NO)c4cc(F)ccc43)C(C)C2)c(F)cc2c(=O)c(C(=O)O)cn(C3CC3)c12 (centres undefined) | 4.18 | 206 | 0.16 (≈ 0.103 µg/mL) |
| CONC(=S)N/N=C1\C(=O)N(CN(C)C)c2ccc(C)cc21 | 64.1 | 622 | 19.4 (≈ 6.25 µg/mL) |
| CONC(=S)N/N=C1\C(=O)N(CN2CCN(c3ccccc3)CC2)c2ccc(Cl)cc21 | 17.7 | 267 | 13.6 (≈ 6.25 µg/mL) |
| CONC(=S)N/N=C1\C(=O)N(CN(C)C)c2ccc(F)cc21 | 37.8 | 560 | 9.62 (≈ 3.13 µg/mL) |
| COc1c(N2CCN(CN3C(=O)/C(=N\NC(=S)NO)c4cc(Cl)ccc43)C(C)C2)c(F)cc2c(=O)c(C(=O)O)cn(C3CC3)c12 (centres undefined) | 15.3 | 234 | 1.19 (≈ 0.783 µg/mL) |
| CONC(=S)N/N=C1\C(=O)N(CN(C)C)c2ccc(Cl)cc21 | 57.9 | 552 | 18.3 (≈ 6.25 µg/mL) |
| O=C1/C(=N\NC(=S)NO)c2cc(Cl)ccc2N1CN1CCOCC1 | 35.1 | 348 | 6.11 (≈ 2.26 µg/mL) |
| CCN(CC)CN1C(=O)/C(=N\NC(=S)NO)c2cc(Cl)ccc21 | 121 | 562 | 70.3 (≈ 25 µg/mL) |
| CONC(=S)N/N=C1\C(=O)N(CN2CCN(c3ccccc3)CC2)c2ccc(C)cc21 | 17.3 | 276 | 12.4 (≈ 5.42 µg/mL) |
| CONC(=S)N/N=C1\C(=O)N(CN2CCN(c3cc4c(cc3F)c(=O)c(C(=O)O)cn4C3CC3)CC2)c2ccc(F)cc21 | 11.4 | 255 | 0.31 (≈ 0.19 µg/mL) |
| CCn1cc(C(=O)O)c(=O)c2cc(F)c(N3CCN(CN4C(=O)/C(=N\NC(=S)NOC)c5cc(F)ccc54)C(C)C3)c(F)c21 (centres undefined) | 4.43 | 178 | 0.63 (≈ 0.398 µg/mL) |
| COc1ccc(N2CCN(CN3C(=O)/C(=N\NC(=S)NO)c4cc(F)ccc43)CC2)cc1 | 14.7 | 260 | 6.83 (≈ 3.13 µg/mL) |
| CCn1cc(C(=O)O)c(=O)c2cc(F)c(N3CCN(CN4C(=O)/C(=N\NC(=S)NOC)c5cc(C)ccc54)C(C)C3)c(F)c21 (centres undefined) | 5.74 | 156 | 1.24 (≈ 0.778 µg/mL) |
| COc1c(N2CCN(CN3C(=O)/C(=N\NC(=S)NO)c4cc(C)ccc43)C(C)C2)c(F)cc2c(=O)c(C(=O)O)cn(C3CC3)c12 (centres undefined) | 11.1 | 276 | 0.63 (≈ 0.402 µg/mL) |
| CCn1cc(C(=O)O)c(=O)c2cc(F)c(N3CCN(CN4C(=O)/C(=N\NC(=S)NO)c5cc(Cl)ccc54)C(C)C3)c(F)c21 (centres undefined) | 23.2 | 209 | 1.23 (≈ 0.78 µg/mL) |
| CN(C)CN1C(=O)/C(=N\NC(=S)NO)c2cc(Cl)ccc21 | 130 | 610 | 76.3 (≈ 25 µg/mL) |
| CN(C)CN1C(=O)/C(=N\NC(=S)NO)c2cc(F)ccc21 | 47.2 | 599 | 10.1 (≈ 3.13 µg/mL) |

| Compound | EC50 [1] [µM] | CC50 at 120 h [2] [µM] | MIC [3] [µM] |
| --- | --- | --- | --- |
| CONC(=S)N/N=C1\C(=O)N(CN2CCN(c3c(F)cc4c(=O)c(C(=O)O)cn(C5CC5)c4c3OC)CC2C)c2ccc(F)cc21 (centres undefined) | 1.88 | 171 | 0.15 (≈ 0.0984 µg/mL) |
| CCN(CC)CN1C(=O)/C(=N\NC(=S)NOC)c2cc(Cl)ccc21 | 58.4 | 454 | 16.9 (≈ 6.25 µg/mL) |
| O=C1/C(=N\NC(=S)NO)c2cc(Cl)ccc2N1CN1CCN(c2ccccc2)CC1 | 28.3 | 273 | 28.1 (≈ 12.5 µg/mL) |
| CONC(=S)N/N=C1\C(=O)N(CN2CCN(c3ccc(OC)cc3)CC2)c2ccc(F)cc21 | 12.7 | 276 | 6.14 (≈ 2.9 µg/mL) |
| CONC(=S)N/N=C1\C(=O)N(CN2CCN(c3ccc(OC)cc3)CC2)c2ccc(Cl)cc21 | 13.1 | 221 | 12.8 (≈ 6.25 µg/mL) |
| COc1ccc(N2CCN(CN3C(=O)/C(=N\NC(=S)NO)c4cc(Cl)ccc43)CC2)cc1 | 21.3 | 279 | 13.2 (≈ 6.25 µg/mL) |
| COc1ccc(N2CCN(CN3C(=O)/C(=N\NC(=S)NO)c4cc(C)ccc43)CC2)cc1 | 15 | 321 | 13.8 (≈ 6.25 µg/mL) |
| CONC(=S)N/N=C1\C(=O)N(CN2CCN(c3c(F)cc4c(=O)c(C(=O)O)cn(C5CC5)c4c3OC)CC2C)c2ccc(Cl)cc21 (centres undefined) | 7.14 | 164 | 0.3 (≈ 0.202 µg/mL) |
| CCN(CC)CN1C(=O)/C(=N\NC(=S)NO)c2cc(F)ccc21 | 36.2 | 521 | 9.22 (≈ 3.13 µg/mL) |
| O=C1/C(=N\NC(=S)NO)c2cc(F)ccc2N1CN1CCN(c2ccccc2)CC1 | 19.6 | 251 | 7.3 (≈ 3.13 µg/mL) |
| Cc1ccc2c(c1)/C(=N/NC(=S)NO)C(=O)N2CN1CCOCC1 | 93.6 | 572 | 8.96 (≈ 3.13 µg/mL) |
| CONC(=S)N/N=C1\C(=O)N(CN2CCN(c3ccccc3)CC2)c2ccc(F)cc21 | 18.1 | 227 | 7.07 (≈ 3.13 µg/mL) |
| O=C1/C(=N\NC(=S)NO)c2cc(Cl)ccc2N1CN1CCN(c2ccc(Cl)cc2)CC1 | 11.1 | 268 | 13 (≈ 6.25 µg/mL) |
| CCN(CC)CN1C(=O)/C(=N\NC(=S)NOC)c2cc(F)ccc21 | 29.7 | 490 | 4.41 (≈ 1.56 µg/mL) |
| CONC(=S)N/N=C1\C(=O)N(CN2CCOCC2)c2ccc(Cl)cc21 | 28.4 | 322 | 4.06 (≈ 1.56 µg/mL) |
| CONC(=S)N/N=C1\C(=O)N(CN2CCOCC2)c2ccc(C)cc21 | 45.1 | 365 | 4.29 (≈ 1.56 µg/mL) |
| CCn1cc(C(=O)O)c(=O)c2cc(F)c(N3CCN(CN4C(=O)/C(=N\NC(=S)NO)c5cc(Cl)ccc54)CC3)cc21 | 27.2 | 186 | 1.3 (≈ 0.783 µg/mL) |
| CCn1cc(C(=O)O)c(=O)c2cc(F)c(N3CCN(CN4C(=O)/C(=N\NC(=S)NO)c5cc(F)ccc54)CC3)cc21 | 18.4 | 208 | 1.33 (≈ 0.779 µg/mL) |
| O=C1/C(=N\NC(=S)NO)c2cc(F)ccc2N1CN1CCOCC1 | 61.4 | 465 | 4.41 (≈ 1.56 µg/mL) |
| Cc1ccc2c(c1)/C(=N/NC(=S)NO)C(=O)N2CN1CCN(c2ccccc2)CC1 | 19.3 | 420 | 14.7 (≈ 6.25 µg/mL) |
| CONC(=S)N/N=C1\C(=O)N(CN2CCN(c3cc4c(cc3F)c(=O)c(C(=O)O)cn4C3CC3)CC2)c2ccc(Cl)cc21 | 11 | 143 | 0.64 (≈ 0.402 µg/mL) |
| CCn1cc(C(=O)O)c(=O)c2cc(F)c(N3CCN(CN4C(=O)/C(=N\NC(=S)NOC)c5cc(Cl)ccc54)C(C)C3)c(F)c21 (centres undefined) | 9.26 | 180 | 1.2 (≈ 0.778 µg/mL) |
